Legend:
Rho A269F = Rho A269F (Bos taurus, UniProt P02699, A269F); experiment: Trp-based FRET assay, ATR release kinetics; assay type: binding, bovine
Method in brief: (§1)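 ATR release runs on HEK293F-expressed, 1D4-immunopurified mutant bovine rhodopsin at 0.25–0.30 μm in 1% POPC/1% CHAPS bicelles, pH 6.0. Release is followed as recovery of Trp fluorescence (ex 295, em 330 nm), the inverse of retinal-induced quenching, integrated for 2 s every 30 s. Traces are fitted to a single exponential to give koff, reported as mean ± STD of ≥3 trials.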

Rho F212A = Rho F212A (Bos taurus, UniProt P02699, F212A); experiment: Trp-based FRET assay, ATR release kinetics; assay type: binding, bovine
Method in brief: as §1

Rho I189P [1] = molecular target: T1, Rho I189P (Bos taurus, UniProt P02699, I189P); experiment: Trp-based FRET assay, ATR release kinetics; assay type: binding, bovine; conditions: I189P vs I189, TM5 single vs TM5/I189P double mutants, koff Trp
Method in brief: as §1

Rho T94I [2] = molecular target: T2, Rho T94I (Bos taurus, UniProt P02699, T94I); experiment: Trp-based FRET assay, ATR release kinetics; assay type: binding, bovine
Method in brief: as §1

Rho A269W = Rho A269W (Bos taurus, UniProt P02699, A269W); experiment: regeneration with 11CR; assay type: binding, bovine; conditions: expressed at very low level
Rho T94I [3] = molecular target: T2, Rho T94I; experiment: Trp-based FRET assay, 11CR entry kinetics; assay type: binding, bovine
Method in brief: (§2)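 Mutant bovine opsin is expressed in HEK293F cells, regenerated with 5 μm 11CR overnight at 4°C, then 1D4-immunopurified in DDM and C9-peptide eluted. Receptor at 0.25–0.30 μm is diluted into 1% POPC/1% CHAPS bicelles, pH 6.0, stirred in a temperature-controlled cuvette, with 11CR at 0.5–30 μm final. Trp quenching (ex 295, em 330 nm) is fitted pseudo-first-order; k2 = kobs/[retinal]. Data are mean ± STD of ≥3 trials.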

S144-Alexa488 Rho F212A = S144-Alexa488 Rho F212A (Bos taurus, UniProt P02699, F212A/S144F); experiment: Alexa488-based FRET assay, 11CR entry kinetics; assay type: binding, bovine; conditions: F212A vs wt; Eyring plot
Method in brief: (§3)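 Bovine opsin bearing S144azF is expressed in HEK293F cells with 1 mm azF for 96 h and regenerated with 11CR. It is purified by 1D4 immunopurification in DDM and labelled on resin with 50 μm Alexa488-DIBO for 18 h at 25°C. Labelled receptor (5–50 nm) sits in 1% POPC/1% CHAPS bicelles, pH 6.0, with 0.5–30 μm 11CR. Fluorescence (ex 488, em 520 nm) decay gives kobs; kon = kobs/[retinal], measured across temperatures for Eyring plots; mean ± STD.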

opsin = conditions: 11CR binding with opsin; ref Tian et al., 2017a; cited from earlier work
Rho A269Y = Rho A269Y (Bos taurus, UniProt P02699, A269Y); experiment: regeneration with 11CR; assay type: binding, bovine; conditions: 11CR 15 μM, over 48 h
Rho F212W = Rho F212W (Bos taurus, UniProt P02699, F212W); experiment: Trp-based FRET assay, 11CR entry kinetics; assay type: binding, bovine
Method in brief: as §2

S144-Alexa488 Rho F208W = S144-Alexa488 Rho F208W (Bos taurus, UniProt P02699, F208W/S144F); experiment: Alexa488-based FRET assay, 11CR entry kinetics; assay type: binding, bovine; conditions: F208W vs wt; Eyring plot
Method in brief: as §3

Rho I189P [4] = molecular target: T1, Rho I189P; experiment: Trp-based FRET assay, 11CR entry kinetics; assay type: binding, bovine; conditions: I189P vs I189, TM5 single vs TM5/I189P double mutants, kon Trp
Method in brief: as §2

ATR exit kinetics normalized to the wt Rho (Rho A269F)	ATR exit kinetics normalized to the wt Rho (Rho F212A)	reduction of activation free energy Δ‡Goff by I189P (Rho I189P [1])	ATR release kinetics (relative to wt) (Rho T94I [2])	regeneration with 11CR (Rho A269W)	11CR entry kinetics (relative to wt) (Rho T94I [3])	reduction of activation enthalpy (Δ‡H) of 11CR entry (S144-Alexa488 Rho F212A)	regeneration with 11CR (Rho A269Y)	11CR entry kinetics normalized to the wt Rho (Rho F212W)	increase of activation enthalpy (Δ‡H) of 11CR entry (S144-Alexa488 Rho F208W)	reduction of activation free energy Δ‡Gon by I189P (Rho I189P [4])	SMILES	activation barrier Δ‡Gon (opsin)
0.91 ± 0.07	2.82 ± 1.0	1.6 ± 0.8 kcal/mol	0.17 ± 0.02	–	–	–	–	–	–	–	CC1=C(/C=C/C(C)=C/C=C/C(C)=C/C=O)C(C)(C)CCC1 [ATR, all-trans-retinal]	–
–	–	–	–	failed to regenerate	0.80 ± 0.04	3.7 ± 1.6 kcal/mol	could not be regenerated	0.043 ± 0.022	4.8 ± 3.1 kcal/mol	1.6 ± 0.3 kcal/mol	CC1=C(/C=C/C(C)=C/C=C/C(C)=C/C=O)C(C)(C)CCC1 [11CR, 11-cis-retinal]	13.5 kcal/mol
